pEC50: −log10 of the molar value. ≈ marks a conversion by molar mass, not a printed value. Calls of active or inactive are those of the source. The calls are words filed in the database; no cut-off is given here. Bridge positions count the residues as written; N and C are the ends. Square brackets hold non-standard residues; d marks the D form. Peptide text beside a SMILES is read from it. Bip = N[C@@H](Cc1ccc(-c2ccccc2)cc1)C(=O)O; 2Nal = N[C@@H](Cc1ccc2ccccc2c1)C(=O)O; Dab = NCC[C@H](N)C(=O)O; AEEA = NCCOCCOCC(=O)O; Aoc = NCCCCCCCC(=O)O; Ahx = NCCCCCC(=O)O; AEA = NCCOCC(=O)O; GABA = NCCCC(=O)O
Key:
Escherichia coli = experiment: Antimicrobial activity against Escherichia coli ATCC 25922 after 18 hrs by tube microdilution method; format: functional; settings: ATCC 25922, 18 h
Staphylococcus aureus [1] = experiment: Antimicrobial activity against methicillin-resistant Staphylococcus aureus ATCC 33591 after 18 hrs by tube microdilution method; format: functional; settings: ATCC 33591, 18 h
Klebsiella pneumoniae = experiment: Antimicrobial activity against multiple drug resistant-Klebsiella pneumoniae ATCC 700603 after 18 hrs by tube microdilution method; format: functional; settings: Klebsiella pneumoniae, 700603, 18 h
Acinetobacter baumannii = experiment: Antimicrobial activity against multiple drug resistant-Acinetobacter baumannii ATCC BAA-1605 after 18 hrs by tube microdilution method; format: functional; settings: ATCC BAA-1605, 18 h
Pseudomonas aeruginosa = experiment: Antimicrobial activity against Pseudomonas aeruginosa ATCC 27853 after 18 hrs by tube microdilution method; format: functional; settings: ATCC 27853, 18 h
Enterococcus faecium = experiment: Antimicrobial activity against vancomycin-resistant Enterococcus faecium ATCC 700221 after 18 hrs by tube microdilution method; format: functional; settings: ATCC 700221, 18 h
Erythrocyte = experiment: Hemolytic activity in human RBC after 1 hr by microplate reader method; format: ADME, cell-based
Lipid bilayer [2] = experiment: Binding affinity to DOPE/DOPG large unilamellar vesicles in 3:1 ratio assessed as exciton split measured at 225 nanometer in NaHCO3 buffer
Lipid bilayer [3] = experiment: Membrane permeabilization in DOPC/POPG large unilamellar vesicles in 3:1 ratio assessed as sulforhodamine B release at 16 to 64 uM by fluorescence assay
Procedure, shortened: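 Sulforhodamine B was entrapped at self-quenching concentration in LUVs of DOPC/POPG at 3:1. PE lipids were excluded, and palmitoyl replaced one oleyl chain for vesicle stability. Peptide was added at 16, 32 or 64 μM, and marker release was followed over time as fluorescence recovery on dye release and dilution.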

Staphylococcus aureus [4] = experiment: Bactericidal activity against Staphylococcus aureus ATCC 29213 assessed as reduction in bacterial burden at 32 uM measured up to 30 mins by time kill kinetic study; format: functional
Procedure, shortened: (§1)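 Time-course kill assay against S. aureus ATCC 29213 with peptide at 32 μM. Viable cell count was followed over time as colony counts, with a final sampling at 24 h.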

Staphylococcus aureus [5] = experiment: Bactericidal activity against Staphylococcus aureus ATCC 29213 assessed as reduction in bacterial burden at 32 uM after 24 hrs by time kill kinetic study; format: functional, organism-based; procedure, shortened: as §1
Staphylococcus aureus [6] = experiment: Bactericidal activity against Staphylococcus aureus ATCC 29213 assessed as reduction in bacterial burden at 32 uM measured up to 3.5 hrs by time kill kinetic study; format: functional; procedure, shortened: as §1

Row | SMILES | MIC (Escherichia coli) [µM] | MIC (Staphylococcus aureus [1]) [µM] | MIC (Klebsiella pneumoniae) [µM] | MIC (Acinetobacter baumannii) [µM] | MIC (Pseudomonas aeruginosa) [µM] | MIC (Enterococcus faecium) [µM] | pEC50 (Erythrocyte) | Activity (Lipid bilayer [2]) | Activity (Lipid bilayer [3]) | LCK (Staphylococcus aureus [4]) | Activity (Staphylococcus aureus [5]) | LCK (Staphylococcus aureus [6])
1 | NCCCC[C@@H]1NC(=O)[C@H](Cc2ccc3ccccc3c2)NC(=O)COCCNC(=O)[C@H](Cc2ccc(-c3ccccc3)cc2)NC(=O)[C@H](CCCCN)NC(=O)[C@H](CCCCN)NC(=O)[C@H](Cc2ccc3ccccc3c2)NC(=O)[C@H](CCCCN)NC(=O)[C@H](CC(N)=O)NC1=O (cyclo([2Nal]KK[Bip][AEA][2Nal]KNK)) | 32 (≈ 43.1 µg/mL) | 16 (≈ 21.5 µg/mL) | 64 (≈ 86.1 µg/mL) | 32 (≈ 43.1 µg/mL) | 32 (≈ 43.1 µg/mL) | 4 (≈ 5.38 µg/mL) | < 3.52 | Active | – | – | – | –
2 | NCCCC[C@@H]1NC(=O)[C@H](Cc2ccc3ccccc3c2)NC(=O)COCCOCCNC(=O)[C@H](Cc2ccc(-c3ccccc3)cc2)NC(=O)[C@H](CCCCN)NC(=O)[C@H](CCCCN)NC(=O)[C@H](Cc2ccc3ccccc3c2)NC(=O)[C@H](CCCCN)NC(=O)[C@H](CC(N)=O)NC1=O (cyclo(K[2Nal]KK[Bip][AEEA][2Nal]KN)) | 64 (≈ 88.9 µg/mL) | 16 (≈ 22.2 µg/mL) | 64 (≈ 88.9 µg/mL) | 16 (≈ 22.2 µg/mL) | 32 (≈ 44.5 µg/mL) | 2 (≈ 2.78 µg/mL) | < 3.52 | inactive | Active | – | – | –
3 | NCCCC[C@@H]1NC(=O)[C@H](Cc2ccc3ccccc3c2)NC(=O)CCCCCCCCCNC(=O)[C@H](Cc2ccc(-c3ccccc3)cc2)NC(=O)[C@H](CCCCN)NC(=O)[C@H](CCCCN)NC(=O)[C@H](Cc2ccc3ccccc3c2)NC(=O)[C@H](CCCCN)NC(=O)[C@H](CC(N)=O)NC1=O | – | – | – | – | – | – | – | Active | – | – | – | –
4 | NCCCC[C@@H]1NC(=O)[C@H](CCCCN)NC(=O)[C@H](Cc2ccc3ccccc3c2)NC(=O)[C@H](CCCCN)NC(=O)[C@H](CC(N)=O)NC(=O)[C@H](CCCCN)NC(=O)[C@H](Cc2ccc3ccccc3c2)NC(=O)[C@@H](N)CCCCNC(=O)[C@H](Cc2ccc(-c3ccccc3)cc2)NC1=O (H-K[2Nal]KNK[2Nal]KK[Bip]; lactam 1-C) | 32 (≈ 43.9 µg/mL) | 16 (≈ 22 µg/mL) | 64 (≈ 87.9 µg/mL) | > 64 | 16 (≈ 22 µg/mL) | 2 (≈ 2.75 µg/mL) | < 3.52 | Active | – | – | – | –
5 | NCCCC[C@@H]1NC(=O)[C@H](Cc2ccc3ccccc3c2)NC(=O)CCCCCNC(=O)[C@H](Cc2ccc(-c3ccccc3)cc2)NC(=O)[C@H](CCCCN)NC(=O)[C@H](CCCCN)NC(=O)[C@H](Cc2ccc3ccccc3c2)NC(=O)[C@H](CCCCN)NC(=O)[C@H](CC(N)=O)NC1=O (cyclo([2Nal]KK[Bip][Ahx][2Nal]KNK)) | 16 (≈ 21.7 µg/mL) | 8 (≈ 10.9 µg/mL) | 8 (≈ 10.9 µg/mL) | 8 (≈ 10.9 µg/mL) | 16 (≈ 21.7 µg/mL) | 2 (≈ 2.72 µg/mL) | 4.74 | Active | – | – | – | –
6 | NCCCC[C@@H]1NC(=O)[C@H](Cc2ccc3ccccc3c2)NC(=O)CCCNC(=O)[C@H](Cc2ccc(-c3ccccc3)cc2)NC(=O)[C@H](CCCCN)NC(=O)[C@H](CCCCN)NC(=O)[C@H](Cc2ccc3ccccc3c2)NC(=O)[C@H](CCCCN)NC(=O)[C@H](CC(N)=O)NC1=O (cyclo([2Nal]KK[Bip][GABA][2Nal]KNK)) | 32 (≈ 42.5 µg/mL) | 16 (≈ 21.3 µg/mL) | 32 (≈ 42.5 µg/mL) | 32 (≈ 42.5 µg/mL) | 32 (≈ 42.5 µg/mL) | 4 (≈ 5.32 µg/mL) | 3.81 | Active | – | 3 | Active | –
7 | NCCCC[C@@H]1NC(=O)[C@H](Cc2ccc3ccccc3c2)NC(=O)CNC(=O)[C@H](Cc2ccc(-c3ccccc3)cc2)NC(=O)[C@H](CCCCN)NC(=O)[C@H](CCCCN)NC(=O)[C@H](Cc2ccc3ccccc3c2)NC(=O)[C@H](CCCCN)NC(=O)[C@H](CC(N)=O)NC1=O (cyclo([2Nal]KK[Bip]G[2Nal]KNK)) | 32 (≈ 41.7 µg/mL) | 8 (≈ 10.4 µg/mL) | 32 (≈ 41.7 µg/mL) | 32 (≈ 41.7 µg/mL) | 32 (≈ 41.7 µg/mL) | 4 (≈ 5.21 µg/mL) | 4.35 | Active | Active | – | Active | –
8 | NCCCC[C@@H]1NC(=O)[C@H](CCCCN)NC(=O)[C@H](Cc2ccc3ccccc3c2)NC(=O)[C@H](CCCCN)NC(=O)[C@@H](CC(N)=O)NC(=O)[C@H](CCCCN)NC(=O)[C@H](Cc2ccc3ccccc3c2)NC(=O)CCCCCCCCCNC(=O)[C@H](Cc2ccc(-c3ccccc3)cc2)NC1=O | 16 (≈ 22.6 µg/mL) | 16 (≈ 22.6 µg/mL) | > 64 | 16 (≈ 22.6 µg/mL) | > 64 | 8 (≈ 11.3 µg/mL) | 5.30 | – | – | – | – | –
9 | NCCCC[C@@H]1NC(=O)[C@H](Cc2ccc3ccccc3c2)NC(=O)CCCCCCCNC(=O)[C@H](Cc2ccc(-c3ccccc3)cc2)NC(=O)[C@H](CCCCN)NC(=O)[C@H](CCCCN)NC(=O)[C@H](Cc2ccc3ccccc3c2)NC(=O)[C@H](CCCCN)NC(=O)[C@H](CC(N)=O)NC1=O (cyclo([2Nal]KK[Bip][Aoc][2Nal]KNK)) | 16 (≈ 22.2 µg/mL) | 4 (≈ 5.54 µg/mL) | 16 (≈ 22.2 µg/mL) | 16 (≈ 22.2 µg/mL) | 16 (≈ 22.2 µg/mL) | 2 (≈ 2.77 µg/mL) | 4.92 | Active | Active | – | – | –
10 | NCCCC[C@@H]1NC(=O)[C@H](CCCCN)NC(=O)[C@H](Cc2ccc3ccccc3c2)NC(=O)[C@H](CCCCN)NC(=O)[C@H](CC(N)=O)NC(=O)[C@H](CCCCN)NC(=O)[C@H](Cc2ccc3ccccc3c2)NC(=O)[C@@H](N)CCNC(=O)[C@H](Cc2ccc(-c3ccccc3)cc2)NC1=O (H-[Dab][2Nal]KNK[2Nal]KK[Bip]; lactam 1-C) | 64 (≈ 86.1 µg/mL) | 16 (≈ 21.5 µg/mL) | 64 (≈ 86.1 µg/mL) | > 64 | 32 (≈ 43 µg/mL) | 2 (≈ 2.69 µg/mL) | < 3.52 | Active | – | – | Active | 3

Source: ChEMBL document CHEMBL4428079, “Modulation of Backbone Flexibility for Effective Dissociation of Antibacterial and Hemolytic Activity in Cyclic Peptides” (ACS Med Chem Lett, 2016)
